Measured values pooled from the literature.
Lines come from different studies, so protocols differ. pIC50: −log10 of the molar value.
Read-out: cell growth or viability

Cc1cccc(F)c1NC(=N)CC(O)c1cc2c(F)cc(F)cc2c2cc(C(F)(F)F)ccc12 (stereo not drawn) — pIC50 (HepG2; neutral red; 24 h): 4.64
CN(C)C(=O)c1sc2nc(-c3ccccc3)ccc2c1N — pIC50 (HepG2; 72 h): < 4.00
O=C1[O][Pt]2([NH][C@@H]3CCCC[C@H]3[NH]2)[O]C1=O — pIC50 (THLE3; imaging; 72 h): 4.49
COc1ccc(-c2cc(C(F)(F)F)c3c(N)c(C(=O)NC4CC4)sc3n2)cc1 — pIC50 (HepG2; 72 h): < 4.00
N=C(CC(O)c1cc2c(F)cc(F)cc2c2cc(C(F)(F)F)ccc12)Nc1cc(F)c(F)c(F)c1 (stereo not drawn) — pIC50 (HepG2; neutral red; 24 h): 4.74
N.N.[Cl][Pt][Cl] — inhibition (Ramos; ATP luminescence; 10 µM, 72 h): 100%
Nc1c(C(=O)NCc2ccc(F)cc2)sc2nc(-c3ccccc3)ccc12 — pIC50 (HepG2; 72 h): < 4.00
N=C(CC(O)c1cc2c(F)cc(F)cc2c2cc(C(F)(F)F)ccc12)Nc1ccc(N2CCC(F)(F)CC2)cc1 (stereo not drawn) — pIC50 (HepG2; neutral red; 24 h): 4.27
O=C(Nc1ccc(Cl)cc1)Nc1cccc(-c2cn(Cc3ccc(Br)cc3)nn2)c1 — viability (Huh-7; CCK-8; 50 µM, 48 h): 60.5%
